MLL AF4-AF9 inh – inhibitors of AF4 peptide binding to AF9, primary screen, biochemical, AlphaScreen, biotin-AF4 peptide, FLAG-AF9, single point. inhibition, % at 10 µM. Protein AF-9 (Homo sapiens), P42568. actives 0.47% (n = 350,000). AID 651704, 2012;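 active = every replicate reaching a set inhibition limit, whatever the replicate mean, cut at about 25% in these data; inconclusive = mean inhibition reaches that limit but some replicates miss it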
Target sequence (P42568 whole entry, looked up): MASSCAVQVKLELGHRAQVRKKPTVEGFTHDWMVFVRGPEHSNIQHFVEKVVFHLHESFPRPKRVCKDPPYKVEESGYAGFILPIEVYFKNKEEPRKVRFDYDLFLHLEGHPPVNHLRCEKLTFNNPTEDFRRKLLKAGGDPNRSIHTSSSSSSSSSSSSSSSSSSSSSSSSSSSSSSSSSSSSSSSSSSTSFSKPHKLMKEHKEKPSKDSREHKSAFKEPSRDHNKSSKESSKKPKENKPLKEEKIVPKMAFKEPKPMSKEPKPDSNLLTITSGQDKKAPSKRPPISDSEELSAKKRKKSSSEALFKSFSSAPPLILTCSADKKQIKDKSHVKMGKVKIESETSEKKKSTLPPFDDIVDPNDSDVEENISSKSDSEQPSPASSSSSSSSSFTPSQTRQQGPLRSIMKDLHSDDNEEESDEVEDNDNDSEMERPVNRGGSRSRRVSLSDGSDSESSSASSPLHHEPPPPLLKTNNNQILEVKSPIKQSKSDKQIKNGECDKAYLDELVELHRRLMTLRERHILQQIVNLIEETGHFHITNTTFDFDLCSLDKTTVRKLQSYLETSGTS
EWS-Fli inh – EWS/Fli-driven NR0B1 reporter inhibitors, primary screen, A673 cells, NR0B1 luciferase, luminescence, MLPCN library; actives 0.67% (n = 350,000); viability-normalised; inhibition, % at 12.6 µM;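 active = mean inhibition of at least 50% after viability correction, with every replicate also passing that limit; inconclusive = mean reaches 50% but only one of two replicates passes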;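 also: firefly luciferase signal divided by Alamar Blue viability fluorescence both relative to DMSO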
FN deposit inh – inhibitors of fibronectin matrix deposition, primary screen, AH1F cells, Alexa488-fibronectin fluorescence, plate reader; inhibition, % at 12.6 µM; AID 743247, 2014; actives 0.086% (n = 350,000); AH1F fibroblasts, overnight;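 active = mean inhibition across replicates of 30% or more, regardless of how many single replicates reach that level; inconclusive = mean under 30% yet at least half of replicates reach 30%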
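Assay system: AH1F fibroblasts / Quantity: 10000 cells per well / Medium: DMEM plus 2% serum, read in PBS / Reagent: labelled fibronectin 24 nM / Dosing: single dose, pinned / Times: 1 h cell attachment, overnight exposure to compound and label / Signal: fluorescence, ex 485 nm, em 525 nm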
HIV Env fusion – inhibitors of HIV-1 Env-driven cell-cell fusion, primary screen, HeLa-JRFL effector, CEM21 target cells, luciferase; inhibition, % at 12.3 µM; actives 1.1% (n = 360,000); AID 651610, 2012;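 active = mean replicate inhibition score of at least 50 and every replicate individually at or above 50; inconclusive = only one of the two criteria met; inactive = mean below 50 and not all replicates reaching 50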
PAX8 inh HTS – inhibitors of PAX8-driven TPO luciferase reporter, primary screen, RMG-I cells, single concentration | SteadyGlo, 24 h | inhibition, % at 12.6 µM | actives 1.2% (n = 360,000);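 active = mean replicate inhibition at least 60% with every replicate also reaching 60%; inconclusive = only one of the two criteria is met; inactive = mean below 60% and not all replicates reaching 60%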;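 also: luciferase light reporting Pax8 driven TPO promoter activity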
Glyco luc inh – increase of ERlucT glycosylation luciferase signal, primary screen, N-linked glycosylation inhibitor project, D54 ERlucT cells, luminescence, set 2 | AID 588692, 2011 | actives 0.23% (n = 360,000) | D54 ERlucT glycosylation luciferase reporter, 24 h; percent of 100 nM tunicamycin response | reporter increase, % at 12.5 µM;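 active = mean luciferase reporter signal, scaled so untreated is 0 and the glycosylation-blocking control 100, at or above a set limit in every replicate; inconclusive = mean reaches the limit but not every replicate does; inactive = mean below the limit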;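 also: luciferase carries N-glycosylation sites so blocking glycosylation raises the light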
Numbers stand for hits; - = inactive; ? = inconclusive; . = no result shown; [ ] = dose if it differs, or a comment. Hits are enriched below; roughly 2.5% of the tested compounds scored in any of these assays.

SMILES	MLL AF4-AF9 inh	EWS-Fli inh	FN deposit inh	HIV Env fusion	PAX8 inh HTS	Glyco luc inh
Cc1nc(N2CCCCC2)c2c(-c3cccs3)csc2n1	-	-	-	-	-	-
Cc1ccc(S(=O)(=O)Nc2cccc3c2O[C@@H](CN(C)Cc2ccc(C(=O)O)cc2)[C@H](C)CN([C@H](C)CO)C3=O)cc1	-	-	.	-	.	.
COc1cccc(C(=O)Nc2sc3c(c2C#N)CCN(C(C)=O)C3)c1	-	60	.	-	-	-
Cn1cnc(CCNC(=O)C[C@@H]2CC[C@H]3[C@@H](COC[C@H](O)CN3C(=O)Nc3ccc(F)cc3)O2)c1	-	-	-	.	-	.
Cc1ccc(S(=O)(=O)Nc2ccc3c(c2)C(=O)N([C@@H](C)CO)C[C@H](C)[C@H](CN(C)Cc2ccc(Oc4ccccc4)cc2)O3)cc1	.	-	.	-	-	.
CC[C@@]1(C(=O)OC)N[C@H](CN(C)C(=O)Nc2ccc(F)cc2)[C@@H]2C(=O)N(Cc3ccccc3)C(=O)[C@@H]21	-	-	-	94.1	-	-
Cc1cc(NC(=O)CCN2C(=O)/C(=C/c3ccccc3Cl)SC2=S)no1	-	-	-	-	-	-
O=C(C[C@@H]1C[C@H]2c3cc(NC(=O)Nc4ccc(C(F)(F)F)cc4)ccc3O[C@H]2[C@H](CO)O1)NCc1ccc(Cl)cc1	-	-	.	-	94	.
CSC1=NC(C(Cl)(Cl)Cl)N=C(c2ccc(C)cc2)N1 (stereo not given)	-	59	-	-	-	-
C[C@@H]1CN([C@@H](C)CO)C(=O)c2cccc(NC(=O)NC3CCCCC3)c2O[C@H]1CN(C)CC1CCCCC1	-	-	.	-	.	.
Cc1cc(NC(=O)CS(=O)(=O)c2cn(Cc3ccccc3Cl)c3ccccc23)no1	.	.	-	90	.	-
CN1/C(=C\C(=O)C[n+]2ccc3ccccc3c2)C(C)(C)c2ccccc21	-	-	-	-	78	-
COc1ccc(NC(=O)N2CCCCN3[C@H](C2)[C@@H](c2ccc(C#Cc4ccccc4)cc2)[C@@H]3CO)cc1	-	-	.	.	92	.
CCOC(=O)c1sc(NC(=O)c2ccc3ncsc3c2)nc1C	-	87	-	-	-	-
Cc1ccc(-c2csc3ncnc(Sc4nnc(CN5CCCCCC5=O)o4)c23)cc1	.	.	-	-	111	-
C[C@@H]1CN([C@H](C)CO)C(=O)c2cc(NC(=O)Nc3ccc(F)cc3)ccc2O[C@H]1CN(C)S(=O)(=O)c1cccs1	-	-	.	.	.	.
O=c1[nH]c(CSc2ncnc3sc(-c4ccccc4)cc23)nc2ccccc12	-	-	-	-	-	33
C[C@@H]1CCCCO[C@@H](CN(C)Cc2ccc(Cl)c(Cl)c2)[C@@H](C)CN([C@@H](C)CO)C(=O)c2cc(NC(=O)Nc3ccc(F)cc3)ccc2O1	-	-	.	-	-	.
O=C(NCC[C@H]1CC[C@H](NS(=O)(=O)c2ccc(Cl)cc2)[C@@H](CO)O1)c1ccccc1F	-	-	.	-	-	.
O=C(C[C@H]1C[C@@H]2c3cc(NC(=O)C4CCOCC4)ccc3O[C@@H]2[C@@H](CO)O1)NCc1ccc(Oc2ccccc2)cc1	-	-	.	-	78	.
COc1ccc2nc(-c3ccco3)c(-c3ccco3)nc2c1	-	-	.	.	.	33
CCC(=O)N1CCC2(CC1)CN(S(=O)(=O)c1ccccc1)[C@@H](CO)c1[nH]c3cc(OC)ccc3c12	-	-	.	.	.	.
CC[C@@]1(C(=O)OC)N[C@H](CN(C)C(=O)Nc2ccc(C)cc2)[C@@H]2C(=O)N(Cc3ccccc3)C(=O)[C@@H]21	-	-	-	66.3	-	-
CC1(C)C2CCC(C2)C1(C)NC(=O)CNCC1CCCCC1 (stereo not given)	-	-	-	61	-	-
C[C@H]1CN([C@@H](C)CO)C(=O)Cc2cc(NS(=O)(=O)c3ccccc3)ccc2O[C@H]1CN(C)Cc1ccc(C(=O)O)cc1	-	-	-	-	.	.
SMILES	MLL AF4-AF9 inh	EWS-Fli inh	FN deposit inh	HIV Env fusion	PAX8 inh HTS	Glyco luc inh
CO[C@H]1CN(C)C(=O)c2cc(NC(=O)NC(C)C)ccc2OC[C@@H](C)N(CC2CC2)C[C@@H]1C	-	-	-	-	-	.
C[C@@H]1CN([C@@H](C)CO)C(=O)CCCn2nncc2CO[C@@H]1CN(C)Cc1cccc(O)c1	.	-	-	-	.	.
CCOC(=O)c1nc(Nc2ccc(N3CCC(C)CC3)cc2)c2ccccc2n1	-	-	-	62.3	-	-
COc1ccc(S(=O)(=O)Nc2ccc3c(c2)C(=O)N([C@H](C)CO)C[C@@H](C)[C@H](CN(C)Cc2ccncc2)OCCCC[C@@H](C)O3)cc1	-	-	.	-	-	.
C[C@H](CO)N1C[C@H](C)[C@H](CN(C)Cc2ccc3c(c2)OCO3)Oc2c(NC(=O)c3nc4ccccc4s3)cccc2C1=O	-	.	-	.	.	.
COc1ccc(NC(=O)Nc2ccc3c(c2)CC(=O)N([C@@H](C)CO)C[C@H](C)[C@@H](CN(C)S(=O)(=O)c2c(C)noc2C)O3)cc1	-	-	.	-	-	.
CN(C)CC#Cc1ccc([C@@H]2[C@@H](CO)N3C(=O)CN(C(=O)c4cccnc4)C[C@H]23)cc1	-	-	.	.	-	.
CN(C)CC(=O)Nc1ccc2c(c1)[C@@H]1C[C@@H](CC(=O)N3CCc4ccccc4C3)O[C@@H](CO)[C@@H]1O2	-	-	-	-	-	.
C[C@@H]1CN([C@H](C)CO)C(=O)c2cc(NC(=O)CCCCCC(=O)Nc3ccccc3N)ccc2O[C@@H]1CN(C)Cc1ccc(Oc2ccccc2)cc1	-	.	-	.	71	.
CCOc1ccc(NC(=O)CN(C)C(=O)c2cn(-c3ccc(F)cc3)nc2-c2cccc(OC)c2)cc1OCC	-	-	-	-	-	-
COc1ccc(NC(=O)N(C)C[C@@H]2Oc3ccc(NC(=O)c4ccncc4)cc3CC(=O)N([C@H](C)CO)C[C@@H]2C)cc1	-	-	.	-	-	.
CCCN1CCC(=NNc2ccc(S(=O)(=O)N(CC)CC)cc2[N+](=O)[O-])CC1	-	61	.	-	-	-
CCCNC(=O)COC(=O)/C=C/c1ccco1	-	-	-	.	88	-
Cc1ccc(S(=O)(=O)N(C)C[C@H]2Oc3ccc(NS(=O)(=O)c4ccc(F)cc4)cc3CC(=O)N([C@H](C)CO)C[C@@H]2C)cc1	-	-	.	-	-	.
CCCCC[n+]1cccc2c3ccccc3ccc21	-	-	-	97	-	-
CCOC(=O)c1cccc(NC(=O)c2cc3ccccc3o2)c1	-	84	-	-	-	-
Cc1ccc(S(=O)(=O)N2CCOCC2)cc1C(=O)OCC(=O)c1c(N)n(C)c(=O)n(C)c1=O	-	-	-	-	-	-
C[C@H]1CN([C@@H](C)CO)C(=O)c2cc(C#CCc3ccccc3)cnc2O[C@H]1CN(C)C(=O)C1CC1	-	-	.	-	.	.

High-throughput results from PubChem.
